Results as given in ChEMBL document CHEMBL1142960, “Synthesis and structure-activity relationships for 2,4-dinitrobenzamide-5-mustards as prodrugs for the Escherichia coli nfsB nitroreductase in gene therapy” (J Med Chem, 2007).
≈ marks a conversion by molar mass, not a printed value.

Tests used:
WiDr [1] = assay: Antiproliferative activity against human wild type WiDr NTR-ve cells after 18 hrs; type: functional, cell-based
V79 [2] = assay: Antiproliferative activity against chinese hamster V79 NTRpuro cells after 18 hrs; type: functional, cell-based; conditions: Cricetulus griseus, V79, 18 h
WiDr [3] = assay: Selectivity ratio of IC50 for WiDr NTR-ve cells to IC50 for WiDr NTRneo cells; type: functional, Homo sapiens
[4] = Solubility in alpha MEM; type: physicochemical
How it was run: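 Solubility (mM) in α-MEM with 5% fetal calf serum at ambient temperature, measured by HPLC.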

[5] = Stability in alpha MEM at 37 degC after 24 hrs; type: physicochemical; conditions: read-out: Stability
How it was run: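 Percent parent compound remaining, by HPLC, after holding in α-MEM with 5% fetal calf serum at 37 °C for 24 h.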

V79 [6] = assay: Antiproliferative activity against chinese hamster wild-type V79 NTR-ve cells after 18 hrs; type: functional, cell-based; conditions: Cricetulus griseus, V79, 18 h
V79 [7] = assay: Selectivity ratio of IC50 for V79 NTR-ve cells to IC50 for V79 NTRpuro cells; type: functional, Cricetulus griseus
[8] = Antiproliferative activity against human Skov3 NTRneo cells after 18 hrs; type: functional, cell-based; conditions: SK-OV-3, 18 h
EMT6 [9] = assay: Selectivity ratio of IC50 for EMT6 NTR-ve cells to IC50 forEMT6 NTRpuro cells; type: functional, Mus musculus
[10] = Selectivity ratio of IC50 for Skov3 NTR-ve cells to IC50 for Skov3 NTRneo cells; type: functional, Homo sapiens
EMT6 [11] = assay: Antiproliferative activity against mouse EMT6 NTRpuro cells after 18 hrs; type: functional, cell-based; conditions: EMT6, 18 h
[12] = Antiproliferative activity against human wild type Skov3 NTR-ve cells after 18 hrs; type: functional, cell-based
WiDr [13] = assay: Antiproliferative activity against human WiDr NTRneo cells after 18 hrs; type: functional, cell-based
EMT6 [14] = assay: Antiproliferative activity against mouse wild type EMT6 NTR-ve cells after 18 hrs; type: functional, cell-based; conditions: EMT6, 18 h
V79 [15] = assay: Clonogenic survival of 3% V79 NTRpuro cells in co-cultures with 97% V79 NTRoua after 5 hrs by MCL assay; type: functional, Cricetulus griseus
How it was run: (§1)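 Multicellular layer cocultures of 3% V79-NTRpuro activators and 97% V79oua NTR-ve targets (ouabain-resistant), exposed to prodrug for 5 h. MCLs were then trypsin-dissociated and plated in ouabain or puromycin selective media for clonogenic survival. C10 (10% survival) interpolated for activators and targets; AC/TC ratio derived. Mean with SEM or range over independent experiments.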

[16] = Partition coefficient at pH 7.4 by shake-flask method; type: physicochemical; conditions: octanol/water
How it was run: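 Octanol-water partition coefficient by shake-flask at pH 7.4, reported with SEM.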

V79 [17] = assay: Clonogenic survival of 97% V79 NTRoua cells in co-cultures with 3% V79 NTRpuro cells after 5 hrs by MCL assay; type: functional, Cricetulus griseus; how it was run: as §1
EMT6 [18] = assay: Antitumor activity against mixed mouse EMT6/EMT6 NTRpuro cells injected in CD1 nude mouse assessed as cell kill at 200 umol/kg, ip in DMA/PEG after 18 hrs; type: functional
[19] = Toxicity in ip dosed CD1 nude mouse in DMA/PEG; type: organism-based; conditions: in vivo
How it was run: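 Maximum tolerated dose (MTD) determined in CD-1 nude mice after a single i.p. injection of prodrug, given in the vehicle named in each line.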

V79 [20] = assay: Clonogenic survival of V79 NTRoua cells after 5 hrs by MCL assay; type: functional, Cricetulus griseus
WiDr [21] = assay: Antitumor activity against human 100% WiDr NTRneo tumor cells injected in CD1 nude mouse assessed as growth delay at 200 umol/kg, ip in DMA/PEG; type: functional
How it was run: (§2)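 WiDr-NTRneo tumours (100% NTR+ve, or 1:9 NTR+ve:NTR-ve mixtures) in CD-1 nude mice, given a single i.p. dose at MTD. Read-out is median growth delay to 15 mm mean diameter, plus tumours not palpable 100 days after treatment. Aziridine given at 200 µmol/kg as positive control in every experiment.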

WiDr [22] = assay: Antitumor activity against mixed human 10% WiDr NTRneo/ 90% WiDr tumor cells injected in CD1 nude mouse assessed as growth delay at 200 umol/kg, ip in DMA/PEG; type: functional; how it was run: as §2

| SMILES | IC50 (WiDr [1]) [µM] | IC50 (V79 [2]) [µM] | Ratio IC50 (WiDr [3]) | solubility [4] [µM] | remaining at 24 h [5] [%] | IC50 (V79 [6]) [µM] | Ratio IC50 (V79 [7]) | IC50 [8] [µM] | Ratio IC50 (EMT6 [9]) | Ratio IC50 [10] | IC50 (EMT6 [11]) [µM] | IC50 [12] [µM] | IC50 (WiDr [13]) [µM] | IC50 (EMT6 [14]) [µM] | Activity (V79 [15]) [µM] | Activity (V79 [17]) [µM] | Activity (V79 [20]) [µM] | other results |
| --- | --- | --- | --- | --- | --- | --- | --- | --- | --- | --- | --- | --- | --- | --- | --- | --- | --- | --- |
| CS(=O)(=O)OCCN(CCOS(C)(=O)=O)c1cc(C(=O)NCC(O)CO)c([N+](=O)[O-])cc1[N+](=O)[O-] (configuration not stated) | 347 | 16 | 17 | 9000 (≈ 4900 µg/mL) | 54 | 237 | 13 | 10 | 31 | 43 | 8 | 379 | 23 | 251 | – | – | – | – |
| NC(=O)c1cc(N(CCCl)CCCl)c([N+](=O)[O-])cc1[N+](=O)[O-] | 703 | 17 | 93 | 750 (≈ 263 µg/mL) | 99 | 490 | 42 | 9.5 | 261 | 98 | 1.85 | 803 | 9.5 | 442 | 98 | 120 | >1000 | logD [16]: 1.52; LCK (EMT6 [18]): 2.29; MTD [19]: 200 µmol/kg; Activity (WiDr [21]): 29 days; Activity (WiDr [22]): 11 days |
| O=C(NCCO)c1cc(N(CCI)CCI)c([N+](=O)[O-])cc1[N+](=O)[O-] | 28 | – | 31.7 | 400 (≈ 231 µg/mL) | 23 | – | – | – | – | – | – | – | 0.882 | – | 5.5 | 10 | 122 | – |
| O=C(NOCCO)c1cc(N(CCCl)CCCl)c([N+](=O)[O-])cc1[N+](=O)[O-] | 895 | 13 | 39 | 2100 (≈ 864 µg/mL) | 100 | 750 | 76 | 11 | 85 | >90 | 6.6 | > 1190 | 25 | 560 | – | – | – | – |
| O=C(NCCCCN1CCOCC1)c1cc(N(CCCl)CCCl)c([N+](=O)[O-])cc1[N+](=O)[O-] | 68 | 25 | 3 | 2000 (≈ 985 µg/mL) | 91 | 142 | 5.9 | 9.3 | 28 | 61 | 7.4 | 447 | 23 | 192 | – | – | – | – |
| O=C(NCCCN1CCOCC1)c1cc(N(CCCl)CCCl)c([N+](=O)[O-])cc1[N+](=O)[O-] | 163 | 105 | 1.9 | 22000 (≈ 10500 µg/mL) | 96 | 348 | 3.4 | 55 | 8 | 14 | 24 | 692 | 90 | 199 | – | – | – | – |
| NC(=O)c1cc(N(CCI)CCI)c([N+](=O)[O-])cc1[N+](=O)[O-] | 15 | 0.2 | 50 | 40 (≈ 21.4 µg/mL) | 69 | 11 | 54 | 0.43 | 332 | 71 | 0.08 | 30 | 0.3 | 25 | 1.65 | 2 | >20 | logD [16]: 2.41; LCK (EMT6 [18]): 1.48; MTD [19]: 200 µmol/kg; Activity (WiDr [21]): 8 days |
